Measurements from different studies.
Compare with care: the assays were run in different laboratories.
PDE3A: cGMP-inhibited 3',5'-cyclic phosphodiesterase 3A (PDE3A, Homo sapiens, UniProt Q14432)
LRRK2: Leucine-rich repeat serine/threonine-protein kinase 2 (LRRK2, Homo sapiens, UniProt Q5S007)
MAPK14: Mitogen-activated protein kinase 14 (MAPK14, Homo sapiens, UniProt Q16539)
MST1R: Macrophage-stimulating protein receptor (MST1R, Homo sapiens, UniProt Q04912)

Compound	target	assay	IC50 [nM]
CCCCCCOC(=O)c1ccccc1C(=O)c1ccc(N(CC)CC)cc1O	Estrogen receptor (ESR1, Homo sapiens, UniProt P03372)	reporter gene, antagonist	4760
N#Cc1ccc(COc2cccc(C3CCN(Cc4nc5ccc(C(=O)O)cc5n4C[C@@H]4CCO4)CC3)n2)c(F)c1	PDE3A	enzyme activity, inhibitor	2300
O=C(/C=C/c1ccc(O)c(O)c1)O[C@H](Cc1ccc(O)c(O)c1)C(=O)O	LRRK2	enzyme activity, inhibitor, radiometric	1870
CC(C)C[C@H](NC(=O)[C@H]1O[C@@H]1C(=O)O)C(=O)NCCCCN=C(N)N	Dipeptidyl peptidase 1 (CTSC, Homo sapiens, UniProt P53634)	enzyme activity, inhibitor	735
CC(Cc1ccc(O)c(O)c1)C(C)Cc1ccc(O)c(O)c1 (stereo not drawn)	LRRK2	enzyme activity, inhibitor, radiometric	456
CC(C)(C)n1nc(-c2ccc3nc(OC4CC4)ccc3c2)c(C(N)=O)c1N	MAPK14	cell-free assay	> 10000
CN1CCN(c2ccc(Nc3ncc4cc(C#N)c(=O)n(C5CCCC5)c4n3)cc2)CC1	Casein kinase I isoform epsilon (CSNK1E, Homo sapiens, UniProt P49674)	enzyme activity, inhibitor	5490
CC(O)C(C)C(=O)N1CCC(NC(=O)Nc2ccc(OC(F)(F)F)c(F)c2)CC1 (stereo not drawn)	Bifunctional epoxide hydrolase 2 (Ephx2, Rattus norvegicus, UniProt P80299)	enzyme activity, inhibitor	4.3
COc1cc(C[C@H]2C(=O)OC[C@@H]2Cc2ccc(OC)c(OC)c2)ccc1O	PDE3A	enzyme activity, inhibitor	> 20000
COc1cc2c(cc1OC)-c1c/c(=N\c3c(C)cc(C)cc3C)n(C)c(=O)n1CC2	PDE3A	enzyme activity, inhibitor, FP	0.067
Cc1ccc(NC(=O)c2cccc(N(C)C)c2)cc1NC(=O)c1ccc(O)cc1	MAPK14	enzyme activity, inhibitor, ADP detection	300
CC1=CC[C@@H](C(C)(C)O)CC1	Urease subunit beta (ureB, Helicobacter pylori, UniProt P69996)	enzyme activity in cells, inhibitor, absorbance	9350
CCCC[C@H](NC(=O)[C@H](C)c1c(C)[nH]c2ccc(O)cc12)c1ncc(-c2cc3ccccc3nc2OC)[nH]1	Prostaglandin E2 receptor EP3 subtype (PTGER3, Homo sapiens, UniProt P43115)	enzyme activity	8650
Cc1cnc(-c2ccc(-c3ccc(NC(=O)Nc4c(F)cc(F)cc4F)cc3F)c3c2C(=O)NC3)[nH]1	LRRK2	enzyme activity, inhibitor	13.4
N#C/C(=C\c1ccc(O)c(O)c1)C(=O)OC/C=C/c1ccccc1	LRRK2	enzyme activity, inhibitor, radiometric	619
C[C@@H]1Cc2ccccc2N1C(=O)NCCCCN(C)[C@@H]1Cc2cccc3[nH]c(=O)n(c23)C1	5-hydroxytryptamine receptor 1A (HTR1A, Homo sapiens, UniProt P08908)	ligand displacement, radioligand	35.8
CC(C)(C)n1nc(-c2cnc3cc(OC4CC4)ccc3c2)c(C(N)=O)c1N	Death-associated protein kinase 3 (DAPK3, Homo sapiens, UniProt O43293)	cell-free assay	> 10000
COCCOCOc1ccc(C(=O)/C=C/c2ccc(C(=O)O)cc2)cc1C12CC3CC(CC(C3)C1)C2	Inhibitor of nuclear factor kappa-B kinase subunit beta (IKBKB, Homo sapiens, UniProt O14920)	enzyme activity, inhibitor, TR-FRET	16700
CNC(=O)c1cc2c(Oc3ccc(NC(=O)C4(C(=O)Nc5ccc(F)cc5)CC4)cc3)ccnc2cc1OC	MST1R	enzyme activity, inhibitor, radiometric	43
Cn1c(=O)c([N+](=O)[O-])c(Cl)c2ccccc21	Adenylate cyclase type 1 (Homo sapiens, UniProt Q08828)	cAMP	300
COc1ccc2c(Oc3ccc4c(C(=O)Nc5ccccc5N)cccc4c3)ccnc2c1	MST1R	enzyme activity, inhibitor	> 500
